Rows were chosen to be rich in hits. Some 11% of all compounds tested hit in one or more screens of this group.
Lmaj promast = reduces viability of Leishmania major promastigotes; resazurin fluorescence viability; inhibition, % at 10 µM; 9% of 200,000 active;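 also: promastigotes grown with compound for 44 hours at 28 °C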
Diaphorase act = activates diaphorase or chemically reduces, flagging diaphorase assay artifacts. Diaphorase/resazurin coupled assay, resorufin fluorescence, 16 min; hits give high values; 1 = vehicle wells, 0 = NADH-free wells. activation factor at 20 µM. 0.005% of 190,000 active;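 active = diaphorase activity raised at least twofold by the compound at 20 µM; inactive = activation factor below 2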
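Material: bacterial diaphorase enzyme (C. kluyveri); amount: enzyme 0.07 U/mL final; reagent: NADH substrate 0.114 mM plus resazurin dye 0.1 mM, final; doses: single compound dose of 20 µM, 1% DMSO final; timing: 16 min enzyme reaction, ambient temperature; measured by: fluorescence of resorufin, 544 nm excitation, 590 nm emission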
WT yeast gro inh = growth inhibition of WT yeast, mitochondrial fusion screen | mitochondrial fusion phenotypic screen, WT strain | inhibition, % at 10 µM | 2.1% of 190,000 active | AID 1362; in the data active = inhibition above about 58%; tested in S. cerevisiae
G6PDH CS = L. mesenteroides G6PDH inhibition counter-screen | Purified L. mesenteroides G6PDH, diaphorase/resazurin coupled fluorescence, 45 min | inhibition, % at 5 µM | 0.12% of 200,000 active
Diaphorase inh = inhibits diaphorase or chemically oxidizes, flagging diaphorase assay artifacts; diaphorase resazurin-to-resorufin fluorescence, NADH, 16 min; bacterial (C. kluyveri) enzyme, not human; inhibition, % at 20 µM; 0.69% of 190,000 active;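 active = primary screen inhibition at 20 µM above a set limit, cut at about 50% in these data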
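Test system: bacterial diaphorase enzyme (C. kluyveri); Quantity: 0.14 U/mL diaphorase, enzyme working solution; Times: reaction incubation of 16 min at room temperature; Measured by: fluorescence of resorufin formed from resazurin, Ex 544/Em 590 nm; Benchmarks: positive control minus NADH, DMSO neutral control.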
Large screens that a line does not name were inactive. Rule as the data show it, unless noted: active = inhibition above about 50%; inactive = the rest.

Cc1cc(C(=O)Nc2nc3c(C)cccc3s2)c(C)o1	none
Cc1ccc(NC(=S)Nc2ccc(Cl)c(Cl)c2)c(OC(F)F)c1	WT yeast gro inh 80
O=[N+]([O-])c1cnc(N2CCCCC2)c([N+](=O)[O-])c1	none
CCOC(=O)c1nnc(-c2ccc(C)cc2)nc1Sc1ccc(Cl)cc1	Lmaj promast 53.6
O=C(Oc1ccc2ccccc2c1Cl)N1CCCCCC1	WT yeast gro inh 81
O=[N+]([O-])c1cccc(-c2nc(N3CCOCC3)c3ccccc3n2)c1	none
Cc1ccc(C(C)NC(=O)c2ccco2)cc1C (stereo not drawn)	none
CCC(=O)N(CC)C1=C(O)c2ccccc2C(=O)C1=O	G6PDH CS 51.7
COc1ccc(C(=O)C2CCCN(Cc3cn[nH]c3-c3ccccc3)C2)cc1OC (stereo not drawn)	none
CC(C)c1csc(CN2CCC(N3CCC(C(=O)N4CCOCC4)CC3)CC2)n1	none
O=S(=O)(Nc1ccncc1)c1ccc(Cl)cc1	none
Cc1ccc2c(c1)N(CC(=O)N1CCCCC1c1cccnc1)C(=O)CO2 (stereo not drawn)	Lmaj promast 77
CCOC(=O)c1c(NC(=O)C2C3CCC(O3)C2C(=O)O)sc2c1CCC(CC)C2 (stereo not drawn)	Diaphorase inh 54.8
COc1cc(OC)cc(C(=O)NCCCN2CCOCC2)c1	none
CC(=O)OC(C(=O)Nc1ccccc1C)C(OC(C)=O)C(OC(C)=O)C(OC(C)=O)C(=O)Nc1ccccc1C (stereo not drawn)	none (no result: Diaphorase act, WT yeast gro inh, G6PDH CS, Diaphorase inh)
Cc1ccccc1NC(=S)NC(C)C(c1ccccc1)N1CCN(C)CC1 (stereo not drawn)	none
O=C(NCc1ccco1)C(=O)N1CCCC1	none
S=C(Nc1ccccc1Oc1ccccc1)Nc1cccc(Cl)c1Cl	WT yeast gro inh 65
c1ccc2c(-c3nc4ncccc4o3)cccc2c1	none
COC(=O)c1ccc(COc2ccccc2/C=N/Nc2cccc(C(=O)O)c2)cc1	none
Cc1ccc(NC(=O)C(=O)NCCN2CCN(S(C)(=O)=O)CC2)cc1C	none
O=[N+]([O-])c1ccc(Sc2n[nH]c(-c3ccc(Cl)cc3Cl)n2)nc1	none
CCCCc1ccc(NC(=O)C(C)CC)cc1 (stereo not drawn)	none (no result: Diaphorase act, Diaphorase inh)
O=C1C=CCC(/C=C/c2ccccc2)O1 (stereo not drawn)	none
COc1ccc(CCNC(=S)Nc2cccc3ccccc23)cc1	Lmaj promast 85.2, WT yeast gro inh 68.0
CCCCNC(=O)c1ccc(NC(C)=O)c(Cl)c1	none
O=C1CSC(c2ccccc2Br)N1c1ccc(Cl)cn1 (stereo not drawn)	WT yeast gro inh 67
Cn1c(=O)n(C)c2cc(/C=C3/SC(=O)N(CC(=O)N4CCOCC4)C3=O)ccc21	none
C(=N\c1nc2ccccc2n1CCN1CCCCC1)/c1cccs1	Lmaj promast 53
Cc1nc2ccccc2n1-c1ccccc1	none
O=C(CC(c1ccccc1)c1ccccc1O)NCc1ccccc1Cl (stereo not drawn)	Lmaj promast 51
COc1ccc(C2c3c(ncn(CCN4CCOCC4)c3=N)Oc3ccc4ccccc4c32)cc1 (stereo not drawn)	Lmaj promast 100
Cc1nc(-n2[nH]c3c(c2=O)CCCC3)[nH]c(=O)c1Cc1ccccc1	Lmaj promast 96.5
CCCOc1ccc([N+](=O)[O-])c(N)c1	none
CCOC(=O)C1=C(C)N=c2s/c(=C\c3ccncc3)c(=O)n2C1c1ccc2c(c1)OCO2 (stereo not drawn)	Lmaj promast 99.0
OCCC1CN(Cc2cccc(-n3cccn3)c2)CCN1Cc1ccccc1 (stereo not drawn)	Lmaj promast 79.0
O=C(CSc1nnc(-c2ccncc2)o1)N1CCCC1	none
COc1cccc(CN2CCN(C3CSCCSC3)CC2CCO)c1 (stereo not drawn)	none
COc1cc([N+](=O)[O-])ccc1NC(=O)CC(C)C	none
COC(=O)Cc1ccc(N(Cc2ccccc2F)S(=O)(=O)c2ccc(C)cc2)cc1	WT yeast gro inh 72
CNC(=O)c1ccc(-c2ccc(Cl)c(Cl)c2)s1	Lmaj promast 56.1
CCCc1ccc(-c2cc(C(=O)NCCc3ccc(S(N)(=O)=O)cc3)c3ccccc3n2)cc1	none
O=C(O)c1cc(-c2ccco2)nc2ccccc12	none
COc1cc(/C=N/NC(=O)CCC(=O)NC2CCCCC2)ccc1C	none
C=CCn1c(SCC(=O)N2N=C(c3ccco3)CC2c2ccco2)nnc1-c1ccncc1 (stereo not drawn)	Diaphorase inh 74
N#C/C(=C1\C(=O)Nc2c(Cl)cc(Cl)cc21)c1nnc2n1CCCCC2	none
CCCn1c(N2CCC(Cc3ccccc3)CC2)nc2c1c(=O)[nH]c(=O)n2C	WT yeast gro inh 68
CC(=O)c1ccc(-n2c(C)ccc2-c2ccccc2)cc1	WT yeast gro inh 62
Cn1c(-c2ccccc2)c(/C=N/NC(=O)c2cccnc2)c2ccccc21	Lmaj promast 62
CC(=O)c1ccc(C(=O)N2CCc3c([nH]c4ccccc34)C2c2ccccn2)s1 (stereo not drawn)	none
COc1ccc(OC)c(NC(=O)Cn2cc(C=O)c3ccccc32)c1	none
COc1ccc(/C=N/Nc2cc(C)nc(N)n2)cc1	Lmaj promast 60.4
CCOc1ccc(NC(=S)NCCN2CCN(Cc3ccccc3)CC2)cc1	none
CN1CCN(S(=O)(=O)c2ccc(Sc3nc4ccccc4[nH]3)c3nsnc23)CC1	Lmaj promast 99.7
CN(Cc1ccccc1)c1nc2c(c(=O)[nH]c(=O)n2C)n1Cc1ccccc1	none
Cc1cc(C)n(CC(O)Cn2c3ccc(Br)cc3c3cc(Br)ccc32)c(=O)n1 (stereo not drawn)	WT yeast gro inh 91
Cc1csc(Nc2ccccc2)n1	none
CN(C)c1oc(-c2ccccc2Cl)nc1P(=O)(c1ccccc1)c1ccccc1	Lmaj promast 96.1
Cc1nc2c3cc(Cl)ccc3n(CCN3CCCCC3)c2s1	none
Cc1ccc(-c2nnc(-c3ccccc3)c(-c3ccccc3)n2)cc1	WT yeast gro inh 76.3
Cc1ccc2nsnc2c1S(=O)(=O)N(Cc1cc2cccc(C)c2[nH]c1=O)CC1CCCO1 (stereo not drawn)	none
O=C1C2=C(c3ccccc31)[N+](=O)[C@@H]1CCCC[C@@H]1N2[O-]	Diaphorase inh 76
O=C(CC1NCCc2ccccc21)Nc1ccc(Oc2ccccc2)cc1 (stereo not drawn)	Lmaj promast 99
COc1ccc(NC(=S)N2CCCN(Cc3cccc(Cl)c3)C2)cc1	Lmaj promast 94
NC(=O)Cn1nc([N+](=O)[O-])nc1Oc1ccccc1F	none
Cc1cc(C)n(-c2nnc(C)n2/N=C/c2ccco2)n1	none
CCN(CC)S(=O)(=O)c1cc(C(=O)OC)ccc1Cl	none
CCOCCCNC(=O)C(c1ccc(Cl)cc1)N(Cc1cccs1)C(=O)CNC(C)=O (stereo not drawn)	none

Screens deposited in PubChem by several laboratories.
